Assay results: the M2OR odorant receptor database
Residue numbers refer to the chain shown, from its start.

Legend:
Details in all cases: stereoisomer not certain
OR6C65 (Homo sapiens) = target: T1, OR6C65 (Homo sapiens) (UniProt A6NJZ3)
T1 sequence (whole entry): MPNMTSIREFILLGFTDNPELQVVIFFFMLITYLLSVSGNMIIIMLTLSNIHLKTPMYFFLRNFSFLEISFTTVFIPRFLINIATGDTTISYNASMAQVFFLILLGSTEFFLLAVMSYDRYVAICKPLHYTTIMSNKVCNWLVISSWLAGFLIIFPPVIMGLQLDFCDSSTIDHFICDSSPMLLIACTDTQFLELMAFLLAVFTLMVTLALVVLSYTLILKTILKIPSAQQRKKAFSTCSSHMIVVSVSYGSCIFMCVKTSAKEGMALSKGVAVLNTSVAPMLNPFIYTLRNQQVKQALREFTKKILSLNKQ
Procedure, shortened: (§1)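 Whether a receptor–molecule pair is responsive (active) rests on the original authors' judgment that its measured signal was statistically different from baseline. Pairs without that judgment are non-responsive (inactive). Sources used varied assay methods, commonly transient luciferase assays in mammalian cell lines.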

OR6C68 (Homo sapiens) = target: T2, OR6C68 (Homo sapiens) (UniProt A6NDL8)
T2 sequence (whole entry): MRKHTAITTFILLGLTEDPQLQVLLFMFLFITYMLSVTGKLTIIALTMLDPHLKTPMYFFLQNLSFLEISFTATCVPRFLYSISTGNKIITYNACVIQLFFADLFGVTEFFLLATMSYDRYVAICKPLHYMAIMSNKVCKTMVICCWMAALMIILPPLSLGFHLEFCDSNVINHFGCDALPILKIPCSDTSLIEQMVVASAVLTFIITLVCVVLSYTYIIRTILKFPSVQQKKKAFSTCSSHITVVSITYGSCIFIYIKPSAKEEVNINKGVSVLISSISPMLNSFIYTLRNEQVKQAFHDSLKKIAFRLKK
Procedure, shortened: as §1

OR6C70 (Homo sapiens) = target: T3, OR6C70 (Homo sapiens) (UniProt A6NIJ9)
T3 sequence (whole entry): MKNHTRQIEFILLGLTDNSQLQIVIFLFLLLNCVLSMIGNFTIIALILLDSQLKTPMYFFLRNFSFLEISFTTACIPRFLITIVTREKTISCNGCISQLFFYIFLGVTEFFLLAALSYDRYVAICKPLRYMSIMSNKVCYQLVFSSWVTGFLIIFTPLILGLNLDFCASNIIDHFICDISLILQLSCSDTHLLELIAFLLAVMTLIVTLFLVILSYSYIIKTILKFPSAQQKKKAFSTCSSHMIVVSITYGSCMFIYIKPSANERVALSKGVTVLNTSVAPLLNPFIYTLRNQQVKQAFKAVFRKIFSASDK
Procedure, shortened: as §1

OR6C74 (Homo sapiens) = target: T4, OR6C74 (Homo sapiens) (UniProt A6NCV1)
T4 sequence (whole entry): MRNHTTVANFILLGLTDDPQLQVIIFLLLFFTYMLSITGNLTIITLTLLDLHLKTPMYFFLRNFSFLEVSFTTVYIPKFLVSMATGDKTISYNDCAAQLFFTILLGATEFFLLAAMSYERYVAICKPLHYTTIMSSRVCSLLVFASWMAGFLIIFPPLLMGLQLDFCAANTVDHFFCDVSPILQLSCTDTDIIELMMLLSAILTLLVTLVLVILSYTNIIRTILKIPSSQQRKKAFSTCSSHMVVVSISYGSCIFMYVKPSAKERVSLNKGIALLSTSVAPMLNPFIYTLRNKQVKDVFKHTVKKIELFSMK
Procedure, shortened: as §1

OR6C75 (Homo sapiens) = target: T5, OR6C75 (Homo sapiens) (UniProt A6NL08)
T5 sequence (whole entry): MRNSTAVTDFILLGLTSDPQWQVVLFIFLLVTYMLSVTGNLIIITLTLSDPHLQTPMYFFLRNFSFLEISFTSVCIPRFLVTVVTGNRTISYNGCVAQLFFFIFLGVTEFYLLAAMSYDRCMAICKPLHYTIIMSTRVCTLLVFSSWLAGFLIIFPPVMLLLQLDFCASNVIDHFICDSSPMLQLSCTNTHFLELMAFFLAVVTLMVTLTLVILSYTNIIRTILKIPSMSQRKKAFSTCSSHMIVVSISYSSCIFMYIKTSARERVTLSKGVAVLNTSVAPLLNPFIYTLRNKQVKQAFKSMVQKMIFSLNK
Procedure, shortened: as §1

OR6C76 (Homo sapiens) = target: T6, OR6C76 (Homo sapiens) (UniProt A6NM76)
T6 sequence (whole entry): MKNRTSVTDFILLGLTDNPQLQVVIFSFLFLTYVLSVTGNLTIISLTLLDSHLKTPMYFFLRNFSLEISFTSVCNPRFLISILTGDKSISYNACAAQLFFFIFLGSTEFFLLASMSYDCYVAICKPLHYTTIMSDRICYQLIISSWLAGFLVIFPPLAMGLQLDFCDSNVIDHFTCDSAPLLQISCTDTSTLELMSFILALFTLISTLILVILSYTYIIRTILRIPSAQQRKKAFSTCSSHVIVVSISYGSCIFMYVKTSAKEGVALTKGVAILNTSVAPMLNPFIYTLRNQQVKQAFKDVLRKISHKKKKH
Procedure, shortened: as §1

OR6F1 (Homo sapiens) = target: T7, OR6F1 (Homo sapiens) (UniProt Q8NGZ6)
T7 sequence (whole entry): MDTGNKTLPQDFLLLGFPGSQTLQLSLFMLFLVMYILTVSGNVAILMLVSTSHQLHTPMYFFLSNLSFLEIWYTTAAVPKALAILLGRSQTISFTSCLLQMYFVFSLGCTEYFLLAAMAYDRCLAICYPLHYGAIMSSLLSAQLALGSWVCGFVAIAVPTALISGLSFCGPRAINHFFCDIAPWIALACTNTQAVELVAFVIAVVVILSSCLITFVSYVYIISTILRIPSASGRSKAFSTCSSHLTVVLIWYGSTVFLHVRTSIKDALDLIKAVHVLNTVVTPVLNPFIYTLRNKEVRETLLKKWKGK
Procedure, shortened: as §1

OR6J1 (Homo sapiens) = target: T8, OR6J1 (Homo sapiens) (UniProt Q8NGC5)
T8 sequence (whole entry): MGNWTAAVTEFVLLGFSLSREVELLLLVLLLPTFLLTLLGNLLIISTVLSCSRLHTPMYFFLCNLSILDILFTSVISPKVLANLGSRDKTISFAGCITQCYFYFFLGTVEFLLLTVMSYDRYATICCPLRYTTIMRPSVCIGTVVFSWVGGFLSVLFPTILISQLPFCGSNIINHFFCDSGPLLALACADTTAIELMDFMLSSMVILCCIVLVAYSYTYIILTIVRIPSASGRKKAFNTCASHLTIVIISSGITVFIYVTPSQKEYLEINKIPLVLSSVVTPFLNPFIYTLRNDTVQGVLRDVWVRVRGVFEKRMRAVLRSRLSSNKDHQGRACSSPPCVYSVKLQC
Procedure, shortened: as §1

OR6K2 (Homo sapiens) = target: T9, OR6K2 (Homo sapiens) (UniProt Q8NGY2)
T9 sequence (whole entry): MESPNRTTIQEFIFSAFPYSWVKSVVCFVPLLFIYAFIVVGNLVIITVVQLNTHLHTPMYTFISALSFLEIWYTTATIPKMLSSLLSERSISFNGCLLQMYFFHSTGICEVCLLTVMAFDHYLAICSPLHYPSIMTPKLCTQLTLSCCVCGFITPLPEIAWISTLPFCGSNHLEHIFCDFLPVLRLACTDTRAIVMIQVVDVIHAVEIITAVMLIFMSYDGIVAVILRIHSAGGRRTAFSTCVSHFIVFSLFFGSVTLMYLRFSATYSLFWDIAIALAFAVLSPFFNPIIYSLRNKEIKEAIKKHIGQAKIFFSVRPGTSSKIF
Procedure, shortened: as §1

OR6K3 = test system: T10, OR6K3
T10 sequence (whole entry): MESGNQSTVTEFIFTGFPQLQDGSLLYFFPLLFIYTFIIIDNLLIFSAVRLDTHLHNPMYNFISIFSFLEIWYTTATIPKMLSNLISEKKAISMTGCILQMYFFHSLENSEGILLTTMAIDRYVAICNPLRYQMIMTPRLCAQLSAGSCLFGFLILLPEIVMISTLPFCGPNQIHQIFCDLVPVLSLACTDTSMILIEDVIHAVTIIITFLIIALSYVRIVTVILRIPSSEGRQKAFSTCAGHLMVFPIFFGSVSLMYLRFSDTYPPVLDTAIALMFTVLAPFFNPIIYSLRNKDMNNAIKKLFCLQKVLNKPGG
Procedure, shortened: as §1

OR6K6 (Homo sapiens) = target: T11, OR6K6 (Homo sapiens) (UniProt Q8NGW6)
T11 sequence (whole entry): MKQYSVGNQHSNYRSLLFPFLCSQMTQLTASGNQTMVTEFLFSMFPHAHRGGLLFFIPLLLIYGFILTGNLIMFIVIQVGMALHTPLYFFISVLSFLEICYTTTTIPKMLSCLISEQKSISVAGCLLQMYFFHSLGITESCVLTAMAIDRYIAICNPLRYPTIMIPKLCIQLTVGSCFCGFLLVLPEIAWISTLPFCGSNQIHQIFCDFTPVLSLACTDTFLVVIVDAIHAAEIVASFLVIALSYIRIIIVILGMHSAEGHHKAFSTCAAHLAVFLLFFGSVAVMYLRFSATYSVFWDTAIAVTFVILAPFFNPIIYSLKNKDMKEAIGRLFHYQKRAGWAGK
Procedure, shortened: as §1

OR6M1 (Homo sapiens) = target: T12, OR6M1 (Homo sapiens) (UniProt Q8NGM8)
T12 sequence (whole entry): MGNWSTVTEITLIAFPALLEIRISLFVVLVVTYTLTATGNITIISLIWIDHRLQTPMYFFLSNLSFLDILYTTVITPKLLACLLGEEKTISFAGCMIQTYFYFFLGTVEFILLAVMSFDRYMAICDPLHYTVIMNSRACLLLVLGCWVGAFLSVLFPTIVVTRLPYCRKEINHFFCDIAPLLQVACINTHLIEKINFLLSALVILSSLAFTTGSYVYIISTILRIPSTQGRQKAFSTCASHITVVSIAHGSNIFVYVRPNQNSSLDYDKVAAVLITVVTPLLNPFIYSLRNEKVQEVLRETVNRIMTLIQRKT
Procedure, shortened: as §1

OR6M1 R224C = test system: T13, OR6M1 R224C
T13 sequence (whole entry): T12 sequence (whole entry) with R224C
Procedure, shortened: as §1

OR6M1 T276K = test system: T14, OR6M1 T276K
T14 sequence (whole entry): T12 sequence (whole entry) with T276K
Procedure, shortened: as §1

OR6N1 (Homo sapiens) = target: T15, OR6N1 (Homo sapiens) (UniProt Q8NGY5)
T15 sequence (whole entry): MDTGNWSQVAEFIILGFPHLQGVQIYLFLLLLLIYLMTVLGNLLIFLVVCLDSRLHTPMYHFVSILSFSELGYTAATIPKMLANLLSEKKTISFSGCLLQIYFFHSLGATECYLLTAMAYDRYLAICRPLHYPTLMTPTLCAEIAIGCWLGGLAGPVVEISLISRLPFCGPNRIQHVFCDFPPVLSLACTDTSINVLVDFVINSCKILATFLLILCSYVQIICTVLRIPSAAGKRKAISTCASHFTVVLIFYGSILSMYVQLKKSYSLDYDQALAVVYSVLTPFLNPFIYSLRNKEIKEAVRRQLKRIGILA
Procedure, shortened: as §1

OR6N2 (Homo sapiens) = target: T16, OR6N2 (Homo sapiens) (UniProt Q8NGY6)
T16 sequence (whole entry): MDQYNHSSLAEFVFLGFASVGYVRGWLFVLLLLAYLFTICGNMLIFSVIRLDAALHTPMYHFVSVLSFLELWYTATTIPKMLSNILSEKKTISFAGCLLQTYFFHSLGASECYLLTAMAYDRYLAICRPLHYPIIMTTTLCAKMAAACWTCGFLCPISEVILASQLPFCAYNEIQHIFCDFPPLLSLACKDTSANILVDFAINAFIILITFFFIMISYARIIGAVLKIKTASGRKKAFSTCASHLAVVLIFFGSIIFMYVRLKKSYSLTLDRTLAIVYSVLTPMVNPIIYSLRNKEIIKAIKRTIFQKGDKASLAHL
Procedure, shortened: as §1

OR6P1 (Homo sapiens) = target: T17, OR6P1 (Homo sapiens) (UniProt Q8NGX9)
T17 sequence (whole entry): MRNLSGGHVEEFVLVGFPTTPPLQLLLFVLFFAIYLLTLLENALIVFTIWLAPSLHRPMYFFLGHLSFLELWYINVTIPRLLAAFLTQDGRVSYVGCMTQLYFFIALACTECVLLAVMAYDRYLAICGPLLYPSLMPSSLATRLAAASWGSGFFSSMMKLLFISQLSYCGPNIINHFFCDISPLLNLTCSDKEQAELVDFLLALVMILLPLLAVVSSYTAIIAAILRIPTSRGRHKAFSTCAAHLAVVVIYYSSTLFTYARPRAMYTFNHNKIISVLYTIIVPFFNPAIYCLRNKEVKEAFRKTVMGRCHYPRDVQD
Procedure, shortened: as §1

OR6Q1 (Homo sapiens) = target: T18, OR6Q1 (Homo sapiens) (UniProt Q8NGQ2)
T18 sequence (whole entry): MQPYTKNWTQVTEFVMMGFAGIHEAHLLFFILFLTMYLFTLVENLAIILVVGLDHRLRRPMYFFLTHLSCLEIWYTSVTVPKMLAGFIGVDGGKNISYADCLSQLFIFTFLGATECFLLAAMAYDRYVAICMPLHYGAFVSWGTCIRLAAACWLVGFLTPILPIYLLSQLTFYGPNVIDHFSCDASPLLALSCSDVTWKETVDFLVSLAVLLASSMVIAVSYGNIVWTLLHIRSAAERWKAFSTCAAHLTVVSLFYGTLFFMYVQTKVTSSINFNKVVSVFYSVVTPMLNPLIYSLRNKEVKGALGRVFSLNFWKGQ
Procedure, shortened: as §1

Measured: odorant receptor agonist call;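 also: active if original authors judged signal statistically different from baseline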

CCC1OC(=O)C(O)=C1C (stereo not drawn)
inactive: all assays above
